Compounds with a hit are over-represented: about 1.8% of the library has one in this group of screens.
Tn6 DDE FP – inhibitors of Tn6 peptide binding to human fibrin DD(E); P02675; Fibrin DD(E) TRITC-Tn6 fluorescence polarization displacement; inhibition, % at 8.3 µM; hit rate 0.21% among 370,000;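 active = inhibition above a per-campaign cutoff: mean of compounds within control limits plus 3 SD, cut at about 15% in these data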
CAL PDZ FP-1 – blocks peptide binding to the human CAL PDZ domain; inhibition, % at 24.9 µM; purified CAL PDZ, TMR-peptide fluorescence polarization, 1 h; Q9HD26; hit rate 0.92% among 300,000;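 active = mean inhibition of at least 30% with at least half of replicates also reaching 30%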
GRK2 inh – blocks RNA aptamer binding to human GRK2; AID 488847; bead flow cytometry, FAM-aptamer displacement from GRK2; inhibition of aptamer binding, % at 10 µM; hit rate 0.59% among 330,000;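 active = inhibition of aptamer binding above 40%, roughly 3 SD of noise, on plates passing a quality check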;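 note: median bead fluorescence of bound FAM aptamer so fluorescent compounds give negative values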
Target sequence (P25098 whole entry, looked up): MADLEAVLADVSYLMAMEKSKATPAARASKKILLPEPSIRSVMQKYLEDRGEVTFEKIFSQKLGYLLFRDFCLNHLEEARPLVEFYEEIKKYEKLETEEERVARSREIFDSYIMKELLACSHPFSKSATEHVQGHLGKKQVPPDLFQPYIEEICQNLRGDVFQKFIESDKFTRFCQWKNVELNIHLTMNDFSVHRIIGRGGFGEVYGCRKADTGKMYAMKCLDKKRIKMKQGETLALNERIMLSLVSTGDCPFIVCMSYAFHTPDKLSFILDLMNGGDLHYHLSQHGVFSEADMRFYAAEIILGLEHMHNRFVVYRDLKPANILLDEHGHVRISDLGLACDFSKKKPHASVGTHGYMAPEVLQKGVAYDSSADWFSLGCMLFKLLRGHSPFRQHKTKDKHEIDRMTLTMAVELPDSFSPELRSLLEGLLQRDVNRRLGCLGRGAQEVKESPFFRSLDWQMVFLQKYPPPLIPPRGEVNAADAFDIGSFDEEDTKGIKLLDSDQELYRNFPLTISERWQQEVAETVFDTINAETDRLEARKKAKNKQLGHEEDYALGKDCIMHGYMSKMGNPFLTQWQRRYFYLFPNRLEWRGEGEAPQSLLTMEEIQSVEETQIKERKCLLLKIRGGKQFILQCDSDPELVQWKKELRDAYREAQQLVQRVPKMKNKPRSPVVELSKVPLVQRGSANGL
Tn7 DDE FP – disrupts Tn7 cyclic peptide binding to fibrin D-Dimer-E complex. P02675. FP displacement of FITC-Tn7 peptide from fibrin DD(E); 0% = median of compound wells per plate. inhibition, % at 8.3 µM. hit rate 0.13% among 370,000;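 active = inhibition above the mean of compounds falling within the control limits plus 3 SD of them, cut at about 14% in these data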
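Assay system: Human clot-derived fibrin DD(E) complex | Buffer or medium: Tris/NaCl/CaCl2 buffer, pH 7.8 | Repeats: One replicate per compound | Benchmarks: Aha-Tn7 high control | Measure: % inhibition scaled between sample-field median and high-control FP | Schedule: 10 min plus 3 h, room temperature | Signal: Fluorescence polarization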
CAL PDZ FP-2 – inhibitors of human CAL PDZ peptide binding. inhibition, % at 20 µM. purified CAL PDZ, TMR-peptide fluorescence polarization, 1 h. hit rate 0.02% among 330,000. Q9HD26;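 active = highest replicate inhibition of at least 40%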
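Material – purified CerCALP PDZ construct · Detection – FP readout, S and P plane fluorescence · Measure – percent inhibition from loss of millipolarization · Controls – unlabelled peptide for full inhibition, DMSO wells as neutral · Probe or stimulus – TMR-labelled reporter peptide T*-PRC34 bound in PDZ groove · Times – 1 h at RT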
ARNT-TACC3 inh – disrupts binding between human ARNT and TACC3 | Q9Y6A5 | AlphaScreen His-ARNT PAS-B/GST-TACC3 binding, luminescence; TACC3 fragment carries E629A point mutation | inhibition, % at 9.99 µM | hit rate 0.66% among 390,000;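 active = mean inhibition of replicates at least 50% and at least half of replicates each reaching 50%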
GRK2 CP1 – human GRK2 inhibition confirmation, cherry pick 1 | shares compounds with GRK2 inh | bead-bound GRK2, FAM-aptamer displacement, flow cytometry | aptamer displacement, % at 10 µM | hit rate 4% among 2,000;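 active = aptamer displacement above 40%, near three times the noise of non-fluorescent compounds, on plates passing quality checks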;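 note: negative values mostly reflect intrinsic compound fluorescence rather than true enhancement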
Aptamer quench 1 – fluorescent aptamer quenching in GRK2 counter-screen dose response; fluorescence change (kMESF span), kMESF (no concentration beside the values); AID 504521; Fluorescent RNA aptamer beads, flow cytometry; active compounds read high; shares compounds with GRK2 inh; 110 tested, under 10 active;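 active = compounds whose bead fluorescence drops by more than 37 kMESF across the dose range, marking them as dye quenchers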
FAM quench CP1 – aptamer fluorescence quenching in GRK2 counter-screen. shares compounds with GRK2 inh. fluorescence response (% of DMSO), % at 10 µM. 2,000 tested, under 10 active. Carboxyfluorescein RNA aptamer on beads, flow cytometry quenching; active compounds read low;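 active = compounds that quench the bead-bound fluorescent RNA probe, cutting fluorescence to under half of the solvent control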;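 note: counterscreen run without GRK2 so only probe quenching by compound is measured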
GRK2 confirm 2 – confirmation of human GRK2 inhibitors binding RNA aptamer site; AID 504782; 360 tested, under 10 active; inhibition of aptamer binding, % at 10 µM; shares compounds with GRK2 inh; bead-bound GRK2, FAM-aptamer displacement, flow cytometry;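 active = inhibition of aptamer binding above 40%, about triple the noise seen with nonglowing compounds, on plates passing quality control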;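 note: negative values mostly come from compounds that fluoresce themselves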
FAM quench CP2 – counter-screen for GRK2 binding hits: quenchers of fluorescent RNA aptamer; AID 588494; carboxyfluorescein RNA aptamer beads, flow cytometry quenching; active compounds read low; shares compounds with GRK2 inh; fluorescence response vs DMSO, % at 10 µM; 360 tested, under 10 active;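 active = response vs DMSO under 50%, meaning signal dropped by over half, treated as fluorescence quencher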;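 note: labelled aptamer on streptavidin beads without GRK2 as a quench counter-screen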
A number is an active result; i = inactive; nt = no result given.

SMILES	Tn6 DDE FP	CAL PDZ FP-1	GRK2 inh	Tn7 DDE FP	CAL PDZ FP-2	ARNT-TACC3 inh	GRK2 CP1	FAM quench CP1	others
CCOC(=O)C1=C(C(F)(F)F)Nc2ncnn2C1c1cccc(OC)c1OC (stereo not drawn)	i	i	81	i	i	i	nt	nt	GRK2 confirm 2=i;FAM quench CP2=i
COc1cc(/C=C(/NC(C)=O)C(=O)O)cc(Cl)c1OCc1ccc(Br)cc1	i	i	80.0	i	i	i	i	i
O=C(O)c1cccc(-n2cccc2/C=C/[N+](=O)[O-])c1	i	i	51	i	i	i	i	i
CCOC(=O)c1n[nH]c2ccccc12	i	i	i	i	i	i	nt	nt
COc1ccc(CCNCC(O)c2ccccc2)cc1 (stereo not drawn)	i	i	i	i	i	i	nt	nt
CO[C@H]1CN(C)C(=O)c2ccc(NS(=O)(=O)CC(F)(F)F)cc2OC[C@H](C)N(Cc2ccccn2)C[C@@H]1C	nt	nt	nt	nt	nt	i	nt	nt
CN(C)CCCn1c(SCc2c(Cl)cccc2Cl)nnc1-c1ccncc1	i	i	44	i	i	i	nt	nt	GRK2 confirm 2=i;FAM quench CP2=i
O=C(COC(=O)Cc1ccc(F)cc1)NCc1ccco1	i	i	52	i	i	i	i	i
COc1ccccc1CNS(=O)(=O)c1ccc2[nH]cc(C(=O)O)c(=O)c2c1	nt	i	59.0	nt	i	i	55.6	i	Aptamer quench 1=i
CCCC(=O)Nc1ccc2c(c1)C(=O)N(C)[C@@H]1CC[C@H](CC(=O)Nc3ccccc3)O[C@@H]1CO2	nt	nt	nt	nt	nt	i	nt	nt
O=C(O)CCn1cc(-c2ccc(F)cc2)nc1-c1ccncc1	i	i	i	i	i	i	i	i
O=C(COC(=O)c1cc(=O)[nH]c2ccccc12)NC(=O)c1ccccc1	i	i	68.0	i	i	i	i	i
O=C(CN1CCc2ccccc2C1)Nc1ccccc1C(F)(F)F	i	nt	48	i	i	i	i	i
Cc1ccc2c(c1)Oc1ccc([N+](=O)[O-])cc1C(=O)N2	i	i	i	i	i	i	nt	nt
COc1cccc(NC(=O)CSc2nnc(-c3cc(C)n(-c4ccccc4)c3C)o2)c1	i	i	98	i	i	i	i	i
C[C@H](CO)N1C[C@H](C)[C@@H](CN(C)S(C)(=O)=O)Oc2ccc(NC(=O)Cc3ccccc3)cc2C1=O	nt	nt	nt	nt	nt	i	nt	nt
CCOC(=O)c1ccc(NS(=O)(=O)c2c(C)nc3sccn3c2=O)cc1	i	nt	i	i	i	i	nt	nt
Cc1nn(C)c(C(=O)N2CCc3ccccc32)c1Br	i	i	41.0	i	i	i	nt	nt	GRK2 confirm 2=i;FAM quench CP2=i
CN(Cc1cnccn1)Cc1ccccc1OCC(O)CN1CCc2ccccc2C1 (stereo not drawn)	i	i	i	i	i	i	nt	nt
CN(c1ccccc1)S(=O)(=O)c1ccc(C(=O)Nc2nnc(C3CC3)o2)cc1	i	i	i	i	i	i	nt	nt
Cc1ncc(CO)c(/C=N/NC(=O)c2ccc(Br)cc2)c1O	nt	nt	i	nt	nt	nt	nt	nt
Cc1cccc(S(=O)(=O)N2C[C@H](O)COC[C@H]3O[C@H](CC(=O)Nc4ccc(-c5ccccc5)cc4)CC[C@@H]32)c1	nt	nt	nt	nt	nt	i	nt	nt
COCC#Cc1ccc2c(c1)O[C@@H](CN(C)Cc1ccccc1)[C@H](C)CN([C@@H](C)CO)S2(=O)=O	nt	nt	nt	nt	nt	i	nt	nt
COc1ccc(CNC(=O)c2cccc(C)c2[N+](=O)[O-])cc1	i	i	i	i	i	i	nt	nt
CC(C(=O)Nc1ccon1)N1C(=O)c2ccccc2S1(=O)=O (stereo not drawn)	i	i	95	i	i	i	i	i
SMILES	Tn6 DDE FP	CAL PDZ FP-1	GRK2 inh	Tn7 DDE FP	CAL PDZ FP-2	ARNT-TACC3 inh	GRK2 CP1	FAM quench CP1	others
Cc1ccc[n+](CC(=O)c2ccc(Br)cc2)c1	i	i	75.0	i	nt	i	i	i
COc1ccc(CCNCC(C)c2ccccc2)cc1 (stereo not drawn)	i	i	i	i	i	i	i	i
COc1ccc(C(=O)NC(Cn2ccnc2)C(C)(C)C)cc1OC1CCN(C(C)C)CC1 (stereo not drawn)	i	i	80	i	i	i	nt	nt	GRK2 confirm 2=i;FAM quench CP2=i
c1ccc(Nc2nnc(-c3cccnc3)s2)cc1	i	i	i	i	i	i	nt	nt
Fc1cccc(Nc2ncnc3sc4c(c23)CCC4)c1	i	i	94.0	i	i	i	nt	nt	GRK2 confirm 2=i;FAM quench CP2=i
CCCC#Cc1ccc2c(c1)[C@@H]1[C@@H](CCN1S(=O)(=O)c1cccc(F)c1)[C@@H](CO)N2C	nt	nt	nt	nt	nt	i	nt	nt
COc1ccc(C(=O)Nc2cccc(-c3ccc(N4CCOCC4)nn3)c2)cc1	i	i	i	i	i	i	i	i
Cc1cc(C(=O)Nc2c(F)cc(F)cc2Br)n(-c2ccccc2)n1	i	i	i	i	i	i	nt	nt
c1ccc(-c2cn(C[C@H]3CC[C@@H]([C@@H]4CC[C@H](Cn5cc(-c6ccccc6)nn5)O4)O3)nn2)cc1	i	i	i	i	i	i	nt	nt
CCOc1ccc(NC(=O)c2ccc(N3CC4CC(C3)c3cccc(=O)n3C4)c(N)c2)cc1 (stereo not drawn)	i	i	93.0	i	i	i	i	i
C/C(Cc1ccccc1)=N\NC(=O)CNC(=O)c1ccc(Br)cc1	i	i	78	i	i	nt	i	i
Cn1cnnc1SCC(=O)Nc1ccc(Oc2ccccc2)cc1	i	nt	i	i	i	i	nt	nt
CCOC(=O)C1=C(C)NC(C)=C(C(=O)OCC)C1C(=O)OCC(=O)Nc1ccc(NC(C)=O)cc1	i	nt	nt	i	nt	nt	nt	nt
Nc1ccc(Nc2ccc([N+](=O)[O-])cc2[N+](=O)[O-])cc1	i	i	84	i	i	i	i	i
O=Cc1nc(-c2ccc(Cl)cc2)n2ccccc12	i	i	i	i	i	i	nt	nt
NC(=O)N(CCC(=O)O)c1ccccc1	i	i	78.0	i	i	i	nt	nt	GRK2 confirm 2=i;FAM quench CP2=i

Source: PubChem (several laboratories)
